Measured values as given in ChEMBL document CHEMBL1143161, “Non-charged thiamine analogs as inhibitors of enzyme transketolase” (Bioorg Med Chem Lett, 2008).

Legend:
[1] = tested on: Cc1ncc(Cc2c(C)c(CCO)nn2C)c(N)n1; experiment: (§1) Ratio of kcat to Km for thiamine […]
In short: (§2)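 Enzymatic TPPK assay with kcat/Km derived, run in triplicate. The value is the average, with data within 2-fold of the mean.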

[2] = tested on: Cc1c(Cc2cnc(C(F)(F)F)nc2N)csc1CCO; experiment: as §1; in short: as §2
[3] = tested on: CC(=O)Nc1ncc(Cc2csc(CCO)c2C)c(N)n1; experiment: as §1; in short: as §2
[4] = tested on: Cc1c(Cc2cnc(C3CC3)nc2N)csc1CCO; experiment: as §1; in short: as §2
[5] = tested on: Cc1ncc(Cc2csc(CCO)c2C)c(N)n1; experiment: as §1; in short: as §2
[6] = tested on: Cc1ncc(Cn2c(C)c(CCO)sc2=O)c(N)n1; experiment: as §1; in short: as §2
[7] = tested on: Cc1c(Cc2cnc(-c3ccccc3)nc2N)csc1CCO; experiment: as §1; in short: as §2
Cc1c(Cc2cncnc2N)csc1CCO = experiment: as §1; in short: as §2
[8] = tested on: Cc1ncc(C[n+]2csc(CCO)c2C)c(N)n1; experiment: as §1; in short: as §2
[9] = tested on: Cc1c(Cc2cnc(C(C)C)nc2N)csc1CCO; experiment: as §1; in short: as §2

Thiamine pyrophosphokinase 1 (Homo sapiens), Q9H3S4
kcat/Km [1]: 1.9 10^-5/nM/s
kcat/Km [2]: 8.5 10^-4/nM/s
kcat/Km [3]: 1.1 10^-6/nM/s
kcat/Km [4]: 2.7 10^-5/nM/s
kcat/Km [5]: 3.4 10^-5/nM/s
kcat/Km [6]: 1 10^-5/nM/s
kcat/Km [7]: 1 10^-6/nM/s
kcat/Km (Cc1c(Cc2cncnc2N)csc1CCO): 1.2 10^-5/nM/s
kcat/Km [8]: 1.2 10^-5/nM/s
kcat/Km [9]: 2.4 10^-5/nM/s
